Experimental data taken from ChEMBL document CHEMBL1122908, “10-Ketonaltrexone and 10-ketooxymorphone” (J Med Chem, 1985).

Key:
[1] = molecular target: Delta-type opioid receptor (Mus musculus) (UniProt P32300); assay: Dose ratio due to Antagonist Effect at a concentration of 1000 nM by (D-Ala2, D-Leu5)enkephalin, Opioid receptor delta 1 in mouse vas deferens.; assay type: functional
Outline: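 Isolated guinea pig ileum myenteric plexus–longitudinal muscle and mouse vas deferens. Agonists were normorphine (μ) and ethylketazocine (κ) in both tissues, and (D-Ala2,D-Leu5)enkephalin (δ) in vas deferens. […] The shift in IC50 is given as dose ratio, mean ± SEM of three to five separate experiments.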

[2] = molecular target: Kappa-type opioid receptor (Mus musculus) (UniProt P33534); assay: Dose ratio due to Antagonist Effect at a concentration of 100 nM by ethylketazocine, Opioid receptor kappa 1 in mouse vas deferens.; assay type: functional
Chain of Kappa-type opioid receptor (Mus musculus) (P33534 whole entry): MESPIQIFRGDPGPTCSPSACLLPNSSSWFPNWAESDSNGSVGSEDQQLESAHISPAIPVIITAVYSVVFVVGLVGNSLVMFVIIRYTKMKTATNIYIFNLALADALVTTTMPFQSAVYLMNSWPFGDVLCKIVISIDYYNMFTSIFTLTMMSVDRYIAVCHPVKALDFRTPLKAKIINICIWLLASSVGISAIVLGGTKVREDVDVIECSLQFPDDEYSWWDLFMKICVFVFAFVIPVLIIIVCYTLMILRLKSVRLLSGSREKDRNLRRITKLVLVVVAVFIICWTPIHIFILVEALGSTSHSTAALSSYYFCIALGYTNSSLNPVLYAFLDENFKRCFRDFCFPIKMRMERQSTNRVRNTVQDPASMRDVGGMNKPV
Outline: (§1)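 Isolated guinea pig ileum myenteric plexus–longitudinal muscle and mouse vas deferens. Agonists were normorphine (μ) and ethylketazocine (κ) in both tissues, and (D-Ala2,D-Leu5)enkephalin (δ) in vas deferens. The shift in IC50 is given as dose ratio, mean ± SEM of three to five separate experiments.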

[3] = molecular target: Mu-type opioid receptor (Cavia porcellus) (UniProt P97266); assay: Dose ratio due to Antagonist Effect at a concentration of 100 nM by normorphine, Opioid receptor mu 1 in the guinea pig ileum longitudinal muscle myenteric plexus.; assay type: functional, tissue-based; outline: as §1
Chain of Mu-type opioid receptor (Cavia porcellus) (P97266 whole entry): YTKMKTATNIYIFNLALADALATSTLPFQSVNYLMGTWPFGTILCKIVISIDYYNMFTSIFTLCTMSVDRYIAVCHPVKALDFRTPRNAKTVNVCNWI

[4] = molecular target: Mu-type opioid receptor (Mus musculus) (UniProt P42866); assay: Dose ratio due to Antagonist Effect at a concentration of 100 nM by normorphine, Opioid receptor mu 1 in mouse vas deferens.; assay type: functional; outline: as §1
Chain of Mu-type opioid receptor (Mus musculus) (P42866 whole entry): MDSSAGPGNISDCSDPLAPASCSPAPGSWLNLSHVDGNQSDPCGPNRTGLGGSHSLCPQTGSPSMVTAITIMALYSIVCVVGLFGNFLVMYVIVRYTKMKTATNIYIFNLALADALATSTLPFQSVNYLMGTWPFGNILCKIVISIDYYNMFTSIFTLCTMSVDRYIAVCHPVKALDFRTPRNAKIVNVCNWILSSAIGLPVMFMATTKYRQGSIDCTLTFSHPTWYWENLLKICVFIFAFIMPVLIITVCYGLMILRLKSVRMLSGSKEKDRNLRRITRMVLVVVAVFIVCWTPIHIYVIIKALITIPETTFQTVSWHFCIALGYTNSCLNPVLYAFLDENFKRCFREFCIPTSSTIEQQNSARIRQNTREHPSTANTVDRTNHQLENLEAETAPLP

[5] = molecular target: Kappa-type opioid receptor (Cavia porcellus, UniProt P41144); assay: (§2) Inhibitory binding constant in guinea pig brain homogenate was reported at Opioid receptor kappa 1 at temperature 25 degree Celsius labeled with (-)-[3H]immazocine (0.1 nM).; assay type: tissue-based
Chain of Kappa-type opioid receptor (P41144 whole entry): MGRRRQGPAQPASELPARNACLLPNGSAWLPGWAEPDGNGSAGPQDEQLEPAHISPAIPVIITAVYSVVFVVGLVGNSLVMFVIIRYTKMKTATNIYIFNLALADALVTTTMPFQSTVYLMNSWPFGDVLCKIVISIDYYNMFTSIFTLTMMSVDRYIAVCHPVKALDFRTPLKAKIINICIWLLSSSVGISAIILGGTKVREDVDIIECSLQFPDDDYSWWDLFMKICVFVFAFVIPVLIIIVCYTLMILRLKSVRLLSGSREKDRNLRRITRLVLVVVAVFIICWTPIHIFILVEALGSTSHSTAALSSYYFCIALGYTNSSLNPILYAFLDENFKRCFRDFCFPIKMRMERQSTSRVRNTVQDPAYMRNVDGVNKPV

Mu-type opioid receptor = Mu-type opioid receptor (Cavia porcellus, UniProt P97266); assay: Inhibitory binding constant in guinea pig brain homogenate was reported at mu site at a temperature 25 degree Centigrade labeled with [3H](D-Ala2-MePhe4,Gly-ol5)enkephalin(1 nM); assay type: tissue-based
Chain of Mu-type opioid receptor (P97266 whole entry): as the sequence (P97266 whole entry) above

[6] = molecular target: Kappa-type opioid receptor (Cavia porcellus) (UniProt P41144); assay: Dose ratio due to Antagonist Effect at a concentration of 100 nM by ethylketazocine, Opioid receptor kappa 1 in the guinea pig ileum longitudinal muscle myenteric plexus.; assay type: functional, tissue-based; outline: as §1
Chain of Kappa-type opioid receptor (Cavia porcellus) (P41144 whole entry): as the sequence (P41144 whole entry) above

Mus musculus = species: Mus musculus; assay: Agonist activity in the mouse vas deferens.; assay type: functional
Outline: (§3)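 Isolated guinea pig ileum myenteric plexus–longitudinal muscle or mouse vas deferens preparations, run at 25 °C, testing opioid agonist potency.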

[7] = molecular target: Kappa-type opioid receptor (Cavia porcellus) (UniProt P41144); assay: as §2; assay type: tissue-based
[8] = molecular target: Mu-type opioid receptor (Cavia porcellus) (UniProt P97266); assay: Inhibitory binding constant in guinea pig brain homogenate was reported at mu site at a temperature 25 degree Celsius labeled with [3H](D-Ala2-MePhe4,Gly-ol5)enkephalin(1nM); assay type: tissue-based
Cavia porcellus = species: Cavia porcellus; assay: Agonist activity in the guinea pig ileum longitudinal muscle myenteric plexus.; assay type: functional; outline: as §3

Chain of Delta-type opioid receptor (Mus musculus) (P32300 whole entry): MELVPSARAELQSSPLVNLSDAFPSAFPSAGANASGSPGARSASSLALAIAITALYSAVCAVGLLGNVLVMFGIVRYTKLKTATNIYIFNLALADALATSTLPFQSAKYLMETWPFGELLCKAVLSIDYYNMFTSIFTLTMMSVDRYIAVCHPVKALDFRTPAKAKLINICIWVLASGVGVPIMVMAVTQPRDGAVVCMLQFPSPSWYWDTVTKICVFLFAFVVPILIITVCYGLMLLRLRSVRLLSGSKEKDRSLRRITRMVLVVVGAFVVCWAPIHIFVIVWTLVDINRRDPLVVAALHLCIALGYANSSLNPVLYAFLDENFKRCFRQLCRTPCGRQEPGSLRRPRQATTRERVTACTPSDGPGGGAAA

O=C1c2ccc(O)c3c2C24CCN(CC5CC5)C1[C@]2(O)CCC(=O)[C@@H]4O3 (stereo partly drawn) [KETONALTREXONE]
Dose ratio [1]: 0.71
Dose ratio [2]: 0.93
Dose ratio [3]: 1.84
Dose ratio [4]: 0.57
Ki [5]: 102 nM
Ki (Mu-type opioid receptor): 31.1 nM
Dose ratio [6]: 1.58

CN1CCC23c4c5ccc(O)c4O[C@H]2C(=O)CC[C@@]3(O)C1C5=O (stereo partly drawn) [KETOXYMORPHONE]
IC50 (Mus musculus): > 1000 nM
inhibition [7]: 17%
inhibition [8]: 19%
IC50 (Cavia porcellus): > 1000 nM

CN1CC[C@]23c4c5ccc(O)c4O[C@H]2C(=O)CC[C@@]3(O)[C@H]1C5 [OXYMORPHONE]
IC50 (Mus musculus): 77 nM
IC50 (Cavia porcellus): 24 nM
